The record followed here is ChEMBL document CHEMBL1955714, “Synthesis and antidiabetic performance of β-amino ketone containing nabumetone moiety” (Bioorg Med Chem, 2012).

As a reminder, the IC50 is the concentration needed to halve the response being measured. As a reminder, the EC50 is the concentration needed to bring the measured effect to its halfway point. The inhibition is the drop in the measured response relative to a control, in per cent.

The target of assay [1] is Peroxisome proliferator-activated receptor (Homo sapiens) (UniProt P37231+Q07869+Q03181). Put plainly: Activation of PPAR in human HepG2 cells at 10 ug/ml after 24 hrs by luciferase reporter gene assay relative to rosiglitazone. Type of assay: cell-based. The method in brief:
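HepG2 cells in low-glucose DMEM with 100 U mL-1 streptomycin/penicillin, plated at 1.5 × 10⁴ per well a day before transfection. At 70% confluence they were co-transfected with pPPRE-Luc (firefly) and phRL-TK (renilla). After 24 h the medium was replaced with sample-containing medium, with rosiglitazone as positive control. Dual firefly/renilla luciferase was read after a further 24 h; untransfected cells served as blank.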
For orientation: In a reporter assay the amount or activity of a reporter protein is the signal.

Assay [2] can be described thus: Inhibition of rat intestine alpha-glucosidase using maltose as substrate after 10 mins by spectrometric analysis. The method in brief: (§1)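 Enzyme and sample were preincubated at 37 °C for 10 min. Then 0.1 mol L-1 maltose was added and incubated 10 min at room temperature. The reaction was stopped and OD read at 490 nm. Blank (no enzyme, no sample) and negative (no sample) controls were run alongside.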

For assay [3], the target named is T1, Peroxisome proliferator-activated receptor (Homo sapiens, UniProt P37231+Q07869+Q03181).
T1 sequence (P37231 whole entry): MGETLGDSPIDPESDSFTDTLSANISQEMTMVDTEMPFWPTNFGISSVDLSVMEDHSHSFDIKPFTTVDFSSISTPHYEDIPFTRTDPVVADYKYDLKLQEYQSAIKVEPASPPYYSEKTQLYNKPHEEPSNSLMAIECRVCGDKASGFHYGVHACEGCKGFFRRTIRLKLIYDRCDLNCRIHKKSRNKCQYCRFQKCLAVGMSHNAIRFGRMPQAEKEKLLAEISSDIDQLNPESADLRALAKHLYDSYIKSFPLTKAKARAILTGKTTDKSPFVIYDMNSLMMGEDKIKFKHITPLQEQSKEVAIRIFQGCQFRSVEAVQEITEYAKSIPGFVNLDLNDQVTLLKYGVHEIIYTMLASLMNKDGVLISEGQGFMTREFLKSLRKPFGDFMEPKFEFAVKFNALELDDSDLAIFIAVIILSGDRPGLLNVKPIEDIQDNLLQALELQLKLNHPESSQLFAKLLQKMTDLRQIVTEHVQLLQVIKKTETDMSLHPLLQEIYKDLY
T1 sequence (Q07869 whole entry): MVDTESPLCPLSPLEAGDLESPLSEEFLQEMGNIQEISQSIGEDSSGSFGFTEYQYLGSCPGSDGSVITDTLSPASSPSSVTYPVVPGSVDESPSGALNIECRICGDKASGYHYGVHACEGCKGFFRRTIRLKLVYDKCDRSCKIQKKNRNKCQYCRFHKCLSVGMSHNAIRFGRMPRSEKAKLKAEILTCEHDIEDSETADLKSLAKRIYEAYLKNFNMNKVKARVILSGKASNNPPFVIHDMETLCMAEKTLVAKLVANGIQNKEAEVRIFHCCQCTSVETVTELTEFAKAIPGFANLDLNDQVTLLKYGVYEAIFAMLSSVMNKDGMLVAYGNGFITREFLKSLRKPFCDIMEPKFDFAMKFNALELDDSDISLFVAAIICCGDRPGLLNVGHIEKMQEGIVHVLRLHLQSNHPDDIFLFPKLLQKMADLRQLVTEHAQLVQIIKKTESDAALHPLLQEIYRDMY
T1 sequence (Q03181 whole entry): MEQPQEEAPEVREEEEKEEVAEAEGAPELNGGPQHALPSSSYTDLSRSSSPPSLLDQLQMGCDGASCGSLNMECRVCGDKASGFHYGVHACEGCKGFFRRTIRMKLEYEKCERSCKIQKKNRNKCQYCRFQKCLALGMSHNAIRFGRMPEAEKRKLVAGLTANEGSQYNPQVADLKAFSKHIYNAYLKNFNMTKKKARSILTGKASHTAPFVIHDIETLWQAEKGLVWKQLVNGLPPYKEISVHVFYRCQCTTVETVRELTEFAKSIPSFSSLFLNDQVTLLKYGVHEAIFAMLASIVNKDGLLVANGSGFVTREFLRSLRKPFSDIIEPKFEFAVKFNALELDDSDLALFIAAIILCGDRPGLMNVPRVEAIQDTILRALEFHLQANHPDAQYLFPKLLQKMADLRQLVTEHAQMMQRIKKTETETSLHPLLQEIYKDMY
The experiment in a line: Activation of PPAR in human HepG2 cells after 24 hrs by luciferase reporter gene assay. Type of assay: cell-based.

The species entered for assay [4] is Rattus norvegicus. The experiment in a line: Inhibition of rat intestine alpha-glucosidase using maltose as substrate after 10 mins by spectrometric analysis relative to acarbose. Also noted: concentration or dose not given beside the values. The method in brief: as §1

In brackets after ≈: the same amount, converted by molar mass.

In assay [1], `COc1ccc2cc(CCC(=O)CC(Nc3ccc(S(N)(=O)=O)cc3)c3ccc(Cl)cc3)ccc2c1` (configuration not stated) displayed an Activity of 71.9%. In assay [2], this compound had an IC50 of 4.07 µg/mL (≈ 7.78 µM). Besides, the EC50 in assay [3] amounted to 6.74 µg/mL (≈ 12.9 µM). For the same compound, the inhibition in assay [4] amounted to 66.3%.

For the compound `COc1ccc2cc(CCC(=O)CC(Nc3ccc(S(N)(=O)=O)cc3)c3ccc(O)cc3)ccc2c1` (configuration not stated), the Activity in assay [1] was 73.4%. The compound also displayed a half-inhibitory concentration (IC50) in assay [2] of 4.14 µg/mL (≈ 8.2 µM). This compound yielded an EC50 in assay [3] of 5.56 µg/mL (≈ 11 µM). Further, the inhibition in assay [4] was found to be 52.8%.

`COc1ccc2cc(CCC(=O)CC(Nc3ccc(S(N)(=O)=O)cc3)c3ccc(Br)cc3)ccc2c1` (configuration not stated) came in with an Activity in assay [1] of 67.3%. For the same compound, in assay [2], the IC50 came to 2.92 µg/mL (≈ 5.15 µM). Moreover, the EC50 in assay [3] was 8.21 µg/mL (≈ 14.5 µM). The inhibition in assay [4] amounted to 79.7%.
